Measurements as given in ChEMBL document CHEMBL4725283, “Selective Peptidomimetic Inhibitors of NTMT1/2: Rational Design, Synthesis, Characterization, and Crystallographic Studies” (J Med Chem, 2020).
Activity calls are given as the source filed them. The calls are words filed in the database; no cut-off is given here. Where a SMILES comes first, the peptide text is derived from it. [ ]: non-standard residue; d: D form. The star is where a group is joined. ξ: configuration not given here. ξαMeP = CC1(C(=O)O)CCCN1; X1 = O=C(Cc1ccc(O)cc1)*; PhAc = O=C(Cc1ccccc1)*; Bz = O=C(c1ccccc1)*

What was measured:
[1] = biological target: T1, N-terminal Xaa-Pro-Lys N-methyltransferase 1 (Homo sapiens) (UniProt Q9BV86); assay: Substrate activity at recombinant human full-length His6-tagged NTMT1 (1 to 222 residues) expressed in Escherichia coli BL21-CodonPlus(DE3)-RIL competent cells by MALDI-MS analysis
T1 sequence (whole entry): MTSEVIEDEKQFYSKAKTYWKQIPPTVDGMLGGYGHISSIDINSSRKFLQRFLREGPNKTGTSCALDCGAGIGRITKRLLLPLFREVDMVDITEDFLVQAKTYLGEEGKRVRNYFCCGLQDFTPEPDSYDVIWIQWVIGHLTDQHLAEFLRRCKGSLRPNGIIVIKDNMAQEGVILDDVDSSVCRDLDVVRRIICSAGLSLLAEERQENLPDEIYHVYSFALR

[2] = biological target: T2, N-terminal Xaa-Pro-Lys N-methyltransferase 1 (Homo sapiens, UniProt Q9BV86); assay: (§1) Inhibition of recombinant human full-length His6-tagged NTMT1 (1 to 222 residues) expressed in Escherichia coli BL21-CodonPlus(DE3)-RIL competent cells pre-incubated for 10 mins in presence of SAM and SAHH before RCC1-6 addition and measured after 15 mins by fluorescence based SAHH-coupled assay
T2 sequence (Q9BV86 whole entry): T1 sequence (whole entry)
Outline: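 Pre-incubated 10 min at 37 °C, then started with RCC1-6 (10 µL of 50 µM stock in 100 µL). Line 11 screened at 30 µM; line 12 used 0–100 µM three-fold series, four-parameter fit. Triplicate.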

[3] = biological target: N-terminal Xaa-Pro-Lys N-methyltransferase 2 (Homo sapiens, UniProt Q5VVY1); assay: Binding affinity to recombinant human full-length His6-tagged NTMT2 by ITC assay
Chain of N-terminal Xaa-Pro-Lys N-methyltransferase 2 (Q5VVY1 whole entry): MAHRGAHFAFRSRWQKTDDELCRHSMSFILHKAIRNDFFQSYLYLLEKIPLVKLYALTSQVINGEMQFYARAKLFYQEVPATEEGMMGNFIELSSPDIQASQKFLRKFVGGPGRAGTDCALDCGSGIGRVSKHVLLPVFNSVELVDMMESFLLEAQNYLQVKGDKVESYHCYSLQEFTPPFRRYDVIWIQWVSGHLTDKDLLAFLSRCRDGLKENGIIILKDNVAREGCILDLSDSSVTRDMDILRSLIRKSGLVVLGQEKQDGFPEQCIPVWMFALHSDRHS
Outline: (§2)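 ITC at 25 °C. Purified protein (NTMT1 for line 1, NTMT2 for line 2) in 20 mM Tris-HCl pH 7.5, 150 mM NaCl, 0.5 mM TCEP at 30–50 µM final. Compound at 0.5–1 mM in the same buffer, titrated in as 26 injections of 10 µl, 180 s apart, reference power 15 µcal/sec.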

[4] = Drug penetration in human HCT116 cells at 1 uM by MALDI-MS analysis; format: ADME, cell-based; conditions: hct-116, 1 µM
Outline: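 HCT116 cells in McCoy's 5A with 10% FBS and 1% antibiotic-antimycotic, seeded at 0.1 × 10^6 cells/mL in 24-well plates and incubated overnight at 37 °C, 5% CO2. Compound added and incubation continued for the specified time; TAT peptide run as control. Cells washed three times with PBS, freeze-lysed twice in liquid nitrogen, and lysate analysed by MALDI (DHB matrix) for intracellular compound.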

[5] = biological target: T2, N-terminal Xaa-Pro-Lys N-methyltransferase 1; assay: Binding affinity to recombinant human full-length His6-tagged NTMT1 (1 to 222 residues) by ITC assay; outline: as §2
[6] = biological target: T1, N-terminal Xaa-Pro-Lys N-methyltransferase 1 (Homo sapiens); assay: Inhibition of NTMT1 in human HCT116 cells assessed as decrease in me3-SPK level at 100 uM incubated for 72 hrs by Western blot analysis; format: cell-based
Outline: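 HCT116 cells seeded at 20,000 cells/well and treated 3 days with compound or PBS. Lysed in RIPA for 30 min on ice; equal protein (BCA) run on 12.5% SDS-PAGE and transferred to PVDF. Blotted with anti-me3-SPK (1:5000) overnight at 4 °C, with Lamin B1, SET and RCC1 antibodies, then HRP anti-rabbit.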

[7] = biological target: T1, N-terminal Xaa-Pro-Lys N-methyltransferase 1 (Homo sapiens); assay: as §1, with “cells at 30 uM” for “cells”, “assay relative to control” for “assay”; conditions: time 25.0 min
Outline: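 Pre-incubated 10 min at 37 °C, then started with RCC1-6 (10 µL of 50 µM stock in 100 µL). Read Ex 370/Em 500 nm for 15 min at 37 °C. Line 11 screened at 30 µM; line 12 used 0–100 µM three-fold series, four-parameter fit. Triplicate.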

Compound | Activity [1] | IC50 [2] [µM] | also measured
NCCCC[C@H](NC(=O)[C@@H]1CCCN1C(=O)Cc1ccc(O)cc1)C(N)=O | inactive | 16 | –
N=C(N)NCCC[C@H](NC(=O)[C@H](CCCNC(=N)N)NC(=O)[C@H](CCCNC(=N)N)NC(=O)[C@H](CCC(N)=O)NC(=O)[C@H](CCCNC(=N)N)NC(=O)[C@H](CCCNC(=N)N)NC(=O)[C@H](CCCCN)NC(=O)[C@H](CCCCN)NC(=O)[C@H](CCCNC(=N)N)NC(=O)CNC(=O)[C@H](CCCNC(=N)N)NC(=O)[C@H](CCCCN)NC(=O)[C@@H]1CCCN1C(=O)Cc1ccc(O)cc1)C(N)=O | – | – | Kd [3]: 3.4 µM; Drug uptake [4]: Active; Kd [5]: 0.6 µM
NCCCC[C@H](NC(=O)[C@@H]1CCCN1C(=O)Cc1ccc(O)cc1)C(=O)NCC(N)=O | inactive | 13 | –
N=C(N)NCCC[C@H](NC(=O)[C@H](CCCNC(=N)N)NC(=O)[C@H](CCCNC(=N)N)NC(=O)[C@H](CCCNC(=N)N)NC(=O)[C@H](CCCNC(=N)N)NC(=O)[C@H](CCCNC(=N)N)NC(=O)[C@H](CCCCN)NC(=O)[C@@H]1CCCN1C(=O)Cc1ccc(O)cc1)C(N)=O (X1-PKRRRRRR-NH2) | – | – | inhibition [6]: Active; Kd [3]: 1 µM; Drug uptake [4]: Active; Kd [5]: 0.3 µM
C[C@@H](O)[C@H](NC(=O)[C@H](CCCCN)NC(=O)[C@@H]1CCCN1C(=O)Cc1ccc(O)cc1)C(N)=O | inactive | 4.8 | –
N=C(N)NCCC[C@H](NC(=O)[C@H](CCCCN)NC(=O)[C@@H]1CCCN1C(=O)C1CCCCC1)C(N)=O | inactive | > 100 | –
N=C(N)NCCC[C@H](NC(=O)[C@H](CCCCN)NC(=O)[C@@H]1CCCN1C(=O)c1ccccc1)C(N)=O (Bz-Pro-Lys-Arg-NH2) | inactive | > 100 | –
N=C(N)NCCC[C@H](NC(=O)[C@H](CCCCN)NC(=O)[C@@H]1CCCN1C(=O)CCc1ccc(N)cc1)C(N)=O | inactive | 12 | –
N=C(N)NCCC[C@H](NC(=O)[C@H](CCCCN)NC(=O)[C@@H]1CCCN1C(=O)c1ccco1)C(N)=O | inactive | > 100 | –
CC1(C(=O)N[C@@H](CCCCN)C(=O)N[C@@H](CCCNC(=N)N)C(N)=O)CCCN1C(=O)Cc1ccccc1 (stereo partly drawn) (PhAc-[ξαMeP]-Lys-Arg-NH2) | inactive | > 100 | –
C[C@H](NC(=O)[C@H](CCCCN)NC(=O)[C@@H]1CCCN1C(=O)Cc1ccc(O)cc1)C(N)=O | inactive | 4.8 | –
N=C(N)NCCC[C@H](NC(=O)[C@H](CCCCN)NC(=O)[C@@H]1CCCN1CCc1ccc(O)cc1)C(N)=O | inactive | > 100 | –
N=C(N)NCCC[C@H](NC(=O)[C@H](CCCCN)NC(=O)c1cccc(NC(=O)Cc2ccc(O)cc2)c1)C(N)=O | inactive | > 100 | –
N=C(N)NCCC[C@H](NC(=O)[C@H](CCCCN)NC(=O)c1ccccc1NC(=O)Cc1ccc(O)cc1)C(N)=O | inactive | > 100 | –
N=C(N)NCCC[C@H](NC(=O)[C@H](CCCCN)NC(=O)[C@@H]1CCCN1C(=O)Cc1ccccc1)C(N)=O (PhAc-Pro-Lys-Arg-NH2) | inactive | 6.85 | inhibition [7]: > 50%
N=C(N)NCCC[C@H](NC(=O)[C@H](CCCCN)NC(=O)[C@@H]1CCCN1C(=O)C1CCCC1)C(N)=O | inactive | > 100 | –

Further lines, with some results ahead:

Activity [1] | IC50 [2] [µM] | Compound | also measured
inactive | > 100 | COc1ccc(CC(=O)N2CCC[C@H]2C(=O)N[C@@H](CCCCN)C(=O)N[C@@H](CCCNC(=N)N)C(N)=O)cc1 | –
inactive | 4.5 | N=C(N)NCCC[C@H](NC(=O)[C@H](CCCCN)NC(=O)[C@@H]1CCCN1C(=O)CCc1ccc(O)cc1)C(N)=O | –
inactive | 32.9 | N=C(N)NCCC[C@H](NC(=O)C[C@@H](CCCN)NC(=O)[C@@H]1CCCN1C(=O)Cc1ccc(O)cc1)C(N)=O | –
inactive | 4.3 | N=C(N)NCCC[C@H](NC(=O)[C@H](CCCCN)NC(=O)[C@@H]1CCCN1C(=O)Cc1ccc(N)cc1)C(N)=O | –
inactive | 1 | NCCCC[C@H](NC(=O)[C@H](CCCCN)NC(=O)[C@@H]1CCCN1C(=O)Cc1ccc(O)cc1)C(N)=O | –
inactive | – | N=C(N)NCCC[C@H](NC(=O)[C@H](CCCCN)NC(=O)[C@@H]1CCCN1C(=O)Cc1ccc(CO)cc1)C(N)=O | –
inactive | 6.4 | N=C(N)NCC[C@H](CC(N)=O)NC(=O)[C@H](CCCCN)NC(=O)[C@@H]1CCCN1C(=O)Cc1ccc(O)cc1 | –
inactive | 4.2 | N=C(N)NCCC[C@@H](NC(=O)[C@H](CCCCN)NC(=O)[C@@H]1CCCN1C(=O)Cc1ccc(O)cc1)C(N)=O | –
